The source made the active and inactive calls. No cut-off for these calls is given here.
Legend:
[1] = molecular target: T1, Glycogen synthase kinase-3 beta (Homo sapiens, UniProt P49841); assay: Inhibition of human recombinant GSK3beta at 10 uM after 30 mins by luminescence assay in presence of ATP
Method in brief: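 Human recombinant GSK-3β (20 ng) with prephosphorylated polypeptide substrate 25 μM and ATP 1 μM in 50 mM HEPES pH 7.5, 1 mM EDTA, 1 mM EGTA, 15 mM Mg acetate. Final DMSO ≤1%. Incubated 30 min at 30 °C, stopped with Kinase-Glo reagent, and luminescence read after 10 min. Inhibition is relative to the no-inhibitor maximum. IC50 is the concentration giving 50% activity loss.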
Target sequence in this assay (P49841 whole entry, looked up): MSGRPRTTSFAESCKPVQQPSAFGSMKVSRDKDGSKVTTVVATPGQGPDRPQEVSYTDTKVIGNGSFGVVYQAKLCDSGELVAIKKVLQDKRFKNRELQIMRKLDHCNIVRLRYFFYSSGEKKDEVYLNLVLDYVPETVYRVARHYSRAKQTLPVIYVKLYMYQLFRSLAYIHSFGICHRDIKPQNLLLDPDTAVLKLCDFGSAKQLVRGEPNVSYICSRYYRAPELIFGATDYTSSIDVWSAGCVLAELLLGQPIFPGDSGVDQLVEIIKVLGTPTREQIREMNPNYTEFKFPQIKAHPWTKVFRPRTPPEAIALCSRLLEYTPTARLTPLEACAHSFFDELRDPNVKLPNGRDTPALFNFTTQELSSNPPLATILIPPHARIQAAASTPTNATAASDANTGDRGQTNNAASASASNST

[2] = molecular target: T1, Glycogen synthase kinase-3 beta; assay: Inhibition of human recombinant GSK3beta after 30 mins by luminescence assay in presence of ATP
Target sequence in this assay (P49841 whole entry): as the sequence (P49841 whole entry, looked up) above

[3] = Effective permeability across porcine polar brain lipid after 4 hrs by PAMPA; conditions: pig; for Papp at 4 h: PAMPA; for Peff: pampa, 4 h

| inhibition [1] | IC50 [2] | Papp at 4 h [3] | Peff [3] | Structure (SMILES) |
| --- | --- | --- | --- | --- |
| > 60% | 4.1 µM | 6.3 ×10⁻⁶ cm/s |  | Br.COc1ccc(-n2s/c(=N/Cc3cccnc3)nc2-c2ccccc2)cc1 |
| inactive |  |  |  | CCCCCNC(=S)N/C(=N/c1ccccc1)c1ccc(OC)cc1 |
| > 60% | 0.3 µM |  |  | OCC/N=c1\nc(-c2ccccc2)n(-c2cccc3ccccc23)s1 |
| inactive |  |  |  | CCCCC/C(=N\c1ccccc1)NC(=S)NCc1cccnc1 |
| > 60% | 1.1 µM |  | ND(Insoluble) | Br.COc1ccc(-c2n/c(=N\c3ccccc3)sn2-c2ccccc2)cc1 |
| inactive |  |  |  | S=C(NCc1cccnc1)N/C(=N/Cc1ccccc1)c1ccccc1 |
| inactive |  |  |  | S=C(NCc1cccnc1)N/C(=N/c1ccccc1)c1ccccc1 |
| inactive |  |  |  | O=[N+]([O-])c1ccc(/N=C(/NC(=S)NCc2cccnc2)c2ccccc2)cc1 |
| > 60% |  |  | ND(Insoluble) | c1ccc(/N=c2\nc(-c3ccccc3)n(-c3ccccc3)s2)cc1 |
|  | 1.8 µM |  |  | CCOC(=O)C/N=c1\nc(-c2ccccc2)n(-c2ccccc2)s1 |
| inactive |  |  |  | FC(F)(F)c1ccc(/C(=N\c2ccccc2)NC(=S)NCc2cccnc2)cc1 |
| > 60% | 0.6 µM | 5.3 ×10⁻⁶ cm/s |  | Br.Cc1n/c(=N\Cc2cccnc2)sn1-c1ccccc1 |
| inactive |  |  |  | CCOC(=O)CNC(=S)N/C(=N/c1ccc(OC)cc1)c1ccccc1 |
| inactive |  |  |  | CCOC(=O)CNC(=S)N/C(=N/c1ccccc1)c1ccc(OC)cc1 |
| > 60% | 1 µM |  |  | O=[N+]([O-])c1ccc(-n2s/c(=N/Cc3cccnc3)nc2-c2ccccc2)cc1 |
| > 60% |  |  |  | c1ccc(-n2s/c(=N/Cc3cccnc3)nc2-c2cccc3ccccc23)cc1 [listing 1 of 3 here] |
| inactive |  |  |  | COc1ccc(/C(=N\c2ccccc2)NC(=S)Nc2ccccc2)cc1 |
| inactive |  |  |  | CCOC(=O)CNC(=S)N/C(=N/c1ccccc1)c1ccccc1 |
|  | 2.1 µM |  |  | c1ccc(-n2s/c(=N/Cc3cccnc3)nc2-c2cccc3ccccc23)cc1 [listing 2 of 3 here] |
|  |  | 14.9 ×10⁻⁶ cm/s |  | CNCCCN1c2ccccc2CCc2ccccc21 [DESIPRAMINE] |
| inactive |  |  |  | COc1ccc(/N=C(/NC(=S)NCc2cccnc2)c2ccccc2)cc1 |

| inhibition [1] | IC50 [2] | Papp at 4 h [3] | Peff [3] | Structure (SMILES) |
| --- | --- | --- | --- | --- |
|  | 2 µM | 15.8 ×10⁻⁶ cm/s |  | Br.OCC/N=c1\nc(-c2ccccc2)n(-c2ccccc2)s1 |
|  | 7 µM | 6.2 ×10⁻⁶ cm/s |  | Br.CCOC(=O)C/N=c1\nc(-c2ccccc2)n(-c2ccccc2)s1 |
| inactive |  |  |  | C/C(=N\c1ccccc1)NC(=S)NCc1cccnc1 |
| > 60% | 1.2 µM | 13.7 ×10⁻⁶ cm/s |  | Br.COc1ccc(-c2n/c(=N\CCO)sn2-c2ccccc2)cc1 |
| > 60% | 1.1 µM |  |  | c1ccc(Cn2s/c(=N/Cc3cccnc3)nc2-c2ccccc2)cc1 |
| > 60% | 0.3 µM | 10.2 ×10⁻⁶ cm/s |  | Br.OCC/N=c1\nc(-c2cccc3ccccc23)n(-c2ccccc2)s1 |
| inactive |  |  |  | NC(=S)N/C(=N/c1ccccc1)c1ccccc1 |
| inactive |  |  |  | S=C(N/C(=N/c1ccccc1)c1ccccc1)Nc1ccccc1 |
|  |  | 1.6 ×10⁻⁶ cm/s |  | Cn1c(=O)c2c(ncn2C)n(C)c1=O [CAFFEINE] |
| > 60% | 1 µM |  |  | CCOC(=O)C/N=c1\nc(-c2ccccc2)n(-c2ccc([N+](=O)[O-])cc2)s1 |
|  | 0.6 µM | 13.6 ×10⁻⁶ cm/s |  | Cl.OCC/N=c1\nc(-c2ccccc2)n(-c2ccccc2)s1 |
| > 60% | 0.8 µM |  |  | CCCCCc1n/c(=N\Cc2cccnc2)sn1-c1ccccc1 |
| > 60% |  |  |  | CCCCC/N=c1\nc(-c2ccc(OC)cc2)n(-c2ccccc2)s1 [listing 1 of 2 here] |
| > 60% | 1.4 µM |  |  | CCCCC/N=c1\nc(-c2ccccc2)n(-c2ccccc2)s1 |
| > 60% |  |  | ND(Insoluble) | Br.c1ccc(/N=c2/nc(-c3ccccc3)n(-c3ccccc3)s2)cc1 |
| inactive |  |  |  | COc1ccc(/N=C(/NC(=S)NCCO)c2ccccc2)cc1 |
| > 60% | 1.2 µM | 4.8 ×10⁻⁶ cm/s |  | Br.COc1ccc(-c2n/c(=N\Cc3cccnc3)sn2-c2ccccc2)cc1 |
| inactive |  |  |  | CCOC(=O)CNC(=S)N/C(=N/c1ccc([N+](=O)[O-])cc1)c1ccccc1 |
| inactive |  |  |  | COc1ccc(/C(=N\c2ccccc2)NC(=S)NCc2cccnc2)cc1 |
| > 60% | 1.6 µM |  | ND(Insoluble) | Br.FC(F)(F)c1ccc(-c2n/c(=N\Cc3cccnc3)sn2-c2ccccc2)cc1 |
| inactive |  |  |  | COc1ccc(/C(=N\c2ccccc2)NC(=S)NCCO)cc1 |

| inhibition [1] | IC50 [2] | Papp at 4 h [3] | Peff [3] | Structure (SMILES) |
| --- | --- | --- | --- | --- |
| > 60% | 0.6 µM | 9.1 ×10⁻⁶ cm/s |  | Br.N=c1nc(-c2ccccc2)n(-c2ccccc2)s1 |
| 14% |  |  |  | c1ccc(/N=C(/N=c2/nc3ccccn3s2)c2ccccc2)cc1 |
| inactive |  |  |  | S=C(NCc1cccnc1)N/C(=N/c1ccccc1)c1cccc2ccccc12 |
| > 60% | 0.5 µM | 4 ×10⁻⁶ cm/s |  | Br.CCOC(=O)C/N=c1\nc(-c2ccc(OC)cc2)n(-c2ccccc2)s1 |
|  |  | 1.7 ×10⁻⁶ cm/s |  | CN1C(C(=O)Nc2ccccn2)=C(O)c2ccccc2S1(=O)=O [PIROXICAM] |
| > 60% | 2 µM |  |  | c1ccc(-c2n/c(=N\Cc3cccnc3)sn2-c2cccc3ccccc23)cc1 |
| inactive |  |  |  | S=C(N/C(=N/c1ccccc1)c1ccccc1)Nc1ccccn1 |
| inactive |  |  |  | S=C(NCCN1CCOCC1)N/C(=N/c1ccccc1)c1ccccc1 |
|  | 0.3 µM |  |  | CCCCC/N=c1\nc(-c2ccc(OC)cc2)n(-c2ccccc2)s1 [listing 2 of 2 here] |
| inactive |  |  |  | OCCNC(=S)N/C(=N/c1ccccc1)c1cccc2ccccc12 |
| inactive |  |  |  | S=C(N/C(=N/c1ccccc1)c1ccccc1)NC1CCCCC1 |
| > 60% | 2.1 µM |  | ND(Insoluble) | Br.c1ccc(-c2n/c(=N\C3CCCCC3)sn2-c2ccccc2)cc1 |
| inactive |  |  |  | S=C(NCc1cccnc1)N/C(=N/c1cccc2ccccc12)c1ccccc1 |
|  | 1.1 µM | 8.5 ×10⁻⁶ cm/s |  | CCCCC/N=c1\nc(-c2ccc(OC)cc2)n(-c2ccccc2)s1.Cl |
| inactive |  |  |  | OCCNC(=S)N/C(=N/c1ccccc1)c1ccccc1 |
| inactive |  |  |  | CCCCCNC(=S)N/C(=N/c1ccccc1)c1ccccc1 |
| > 60% | 2 µM | 4.4 ×10⁻⁶ cm/s |  | Br.CCOC(=O)C/N=c1\nc(-c2ccccc2)n(-c2ccc(OC)cc2)s1 |
|  | 0.9 µM |  |  | c1ccc(-n2s/c(=N/Cc3cccnc3)nc2-c2cccc3ccccc23)cc1 [listing 3 of 3 here] |
| inactive |  |  |  | OCCNC(=S)N/C(=N/c1cccc2ccccc12)c1ccccc1 |
